Results taken from ChEMBL document CHEMBL1914407, “New dammarane-type glucosides as potential activators of AMP-activated protein kinase (AMPK) from Gynostemma pentaphyllum” (Bioorg Med Chem, 2011).
The source made the active and inactive calls.

Assays:
[1] = tested on: L6; test: Induction of AMPK-alpha phosphorylation at thr172 in rat L6 cells at 150 uM by Western blot analysis in presence of 10 uM of AMPK inhibitor; format: cell-based
Outline: (§1)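 L6 myotubes pretreated 10 min with the AMPK inhibitor compound C (10 µM), then exposed to compound for 2 h (DMSO vehicle). Lysates immunoblotted for phospho-AMPKα1/2 (Thr172) and total AMPK.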

[2] = tested on: L6; test: Induction of AMPK alpha-mediated ACC phosphorylation at ser79 in rat L6 cells after 2 hrs by Western blot analysis; format: cell-based
Outline: (§2)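 Differentiated L6 myotubes treated 2 h with a range of compound concentrations (DMSO vehicle), then lysed in pH 8.0 Tris buffer containing NP-40, EDTA, DTT, PMSF, orthovanadate, NaF and protease inhibitors. Immunoblotted for phospho-AMPKα1/2 (Thr172), total AMPK, phospho-ACC (Ser79) and total ACC.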

[3] = tested on: L6; test: Increase in AMPK alpha-mediated GLUT4 translocation into plasma membrane in rat L6 cells assessed as [3H]2-deoxy-glucose uptake after 2 hrs by scintillation counting relative to control; format: cell-based
Outline: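 2-Deoxy-[3H]D-glucose added for 10 min, then three ice-cold 0.9% NaCl washes. Cytochalasin B (10 µM) blank subtracted. Cells collected in 0.05 N NaOH and counted by scintillation. Expressed as pmol 2-DG/min/mg protein or fold over control. Mean ± S.D. of three experiments.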

[4] = tested on: L6; test: Increase in beta-oxidation in rat L6 cells assessed as tritiated water production at 150 uM by scintillation counting; format: functional, cell-based
Outline: (§3)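 Fatty acid β-oxidation measured in differentiated L6 myotubes treated with compound, using DMSO as vehicle control. 3H2O formed was quantified in a scintillation counter.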

[5] = tested on: L6; test: Induction of AMPK-alpha phosphorylation at thr172 in rat L6 cells after 2 hrs by Western blot analysis; format: cell-based; outline: as §2
[6] = tested on: L6; test: Increase in beta-oxidation in rat L6 cells assessed as tritiated water production at 12 uM by scintillation counter method; format: functional, cell-based; outline: as §3
[7] = tested on: L6; test: Induction of AMPK-alpha phosphorylation at thr172 in rat L6 cells at 12 uM by Western blot analysis in presence of 10 uM of AMPK inhibitor; format: cell-based; outline: as §1

Measured: Activity

CC(C)=CC/C=C(\C)[C@H]1CC[C@]2(C)[C@@H]1[C@H](O)C[C@@H]1[C@@]3(C)C[C@@H](O)[C@H](O[C@@H]4O[C@H](CO)[C@@H](O)[C@H](O)[C@H]4O[C@@H]4O[C@H](CO)[C@@H](O)[C@H](O)[C@H]4O)C(C)(C)[C@@H]3CC[C@]12C
active: [1] | [2] Dose-dependent effect | [3] Dose-dependent effect | [4] | [5] Dose-dependent effect

C=C(CCC=C(C)C)[C@H]1CC[C@]2(C)[C@@H]1[C@H](O)C[C@@H]1[C@@]3(C)C[C@@H](O)[C@H](O[C@@H]4O[C@H](CO)[C@@H](O)[C@H](O)[C@H]4O[C@@H]4O[C@H](CO)[C@@H](O)[C@H](O)[C@H]4O)C(C)(C)[C@@H]3CC[C@]12C
active: [2] Dose-dependent effect | [3] Dose-dependent effect | [6] | [7] | [5] Dose-dependent effect
